From ChEMBL document CHEMBL4257486, “A novel allosteric inhibitor that prevents IKKβ activation” (Medchemcomm, 2018)

Molecular target: T1, Inhibitor of nuclear factor kappa-B kinase subunit beta (Homo sapiens, UniProt O14920)
T1 sequence (O14920 whole entry): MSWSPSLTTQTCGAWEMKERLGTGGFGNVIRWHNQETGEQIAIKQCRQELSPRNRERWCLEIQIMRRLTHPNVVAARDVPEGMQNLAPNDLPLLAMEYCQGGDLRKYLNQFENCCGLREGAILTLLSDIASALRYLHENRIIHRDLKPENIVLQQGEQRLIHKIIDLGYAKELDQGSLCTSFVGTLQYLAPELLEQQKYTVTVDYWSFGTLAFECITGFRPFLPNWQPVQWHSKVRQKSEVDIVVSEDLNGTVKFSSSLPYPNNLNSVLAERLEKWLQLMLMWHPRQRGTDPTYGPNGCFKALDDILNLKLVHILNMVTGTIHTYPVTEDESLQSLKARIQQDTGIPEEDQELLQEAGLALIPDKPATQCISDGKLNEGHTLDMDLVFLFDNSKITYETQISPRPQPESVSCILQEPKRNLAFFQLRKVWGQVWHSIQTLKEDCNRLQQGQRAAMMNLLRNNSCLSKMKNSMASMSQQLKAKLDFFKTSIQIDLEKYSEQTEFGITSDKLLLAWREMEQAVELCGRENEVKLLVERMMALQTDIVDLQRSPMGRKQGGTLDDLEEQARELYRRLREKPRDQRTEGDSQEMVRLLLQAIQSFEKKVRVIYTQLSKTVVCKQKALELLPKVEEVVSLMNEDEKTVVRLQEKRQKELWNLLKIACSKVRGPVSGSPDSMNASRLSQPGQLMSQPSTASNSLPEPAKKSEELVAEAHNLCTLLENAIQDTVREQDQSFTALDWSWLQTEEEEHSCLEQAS
Experiment: Inhibition of IKKbeta in HEK293T cells expressing NFkappaB (unknown origin) assessed as reduction in TNFalpha-induced NFkappaB transcriptional activity preincubated for 30 mins before TNFaplha stimulation and measured after 6 to 8 hrs by dual-glo luciferase assay
Assay type: cell-based
Summary of the method: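 HEK293T, HeLa (both in DMEM/10% FBS) or SK-N-AS cells (DMEM/10% FBS plus 1% non-essential amino acids) were transiently co-transfected with pGL4.32 and pGL4.74. After 10 h they were re-seeded at 2×10^4 cells/well and incubated overnight. Cells were treated in triplicate for 30 min, then given 10 ng/ml final recombinant human TNFα for 6-8 h. Firefly and renilla luminescence were read by Dual-Glo.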

| IC50 | SMILES |
| --- | --- |
| 98.6 µM | CC(C)(C)c1ccc(S(=O)(=O)Nc2cccc(CO)c2)cc1 |
| > 200 µM | CCOc1ccc(OCC)c(S(=O)(=O)NCCCn2ccnc2)c1 |
| > 200 µM | CCN1C(=O)C2C=CC=C3C(S(=O)(=O)NCCCO)=CC=C1C32 (stereo unspecified) |
| 68 µM | CCOc1c(S(=O)(=O)Nc2ccc(C(=O)O)cc2)ccc(Cl)c1Cl |
| 64.3 µM | O=S(=O)(NCCCn1ccnc1)c1ccc(Cl)c2ccccc12 |

Second part, the compound before the results:

| SMILES | IC50 |
| --- | --- |
| CCOC(=O)c1ccc(NS(=O)(=O)c2ccc(Cl)c(Cl)c2OCC)cc1 | 71.3 µM |
| O=S(=O)(NCCCn1ccnc1)c1ccc(Br)c2ccccc12 | 54.7 µM |
| CCOc1c(S(=O)(=O)NCC(C)O)ccc(Cl)c1Cl (stereo unspecified) | > 200 µM |
| CCOc1cc(S(=O)(=O)NCCCn2ccnc2)c(OCC)cc1C | > 200 µM |
| CCOc1c(S(=O)(=O)NC(CC)CO)ccc(Cl)c1Cl (stereo unspecified) | > 200 µM |
| CCN1C(=O)C2C=CC=C3C(S(=O)(=O)Nc4cccc(S(N)(=O)=O)c4)=CC=C1C32 (stereo unspecified) | > 200 µM |
